# Columns and labels:
# SPOP-53BP1 interaction [1] = experiment: Co-IP of SPOP-53BP1 interaction in 293T cells with kinase inhibitors and IR; format: cell-based; settings: IR for 1 hour
# How it was run: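 293T cells (DMEM, 10% FBS) transiently transfected with tagged constructs by lipofection, pretreated with kinase inhibitors (DMSO vehicle), then irradiated and harvested 1 h later. Lysed in BC100 buffer 24 h post-transfection; FLAG-tagged proteins pulled down on anti-FLAG M2 agarose, HA-tagged with anti-HA plus protein A/G beads, overnight at 4°C. Immunoblot on nitrocellulose with ECL detection.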
# [2] = tested on: 53BP1 FFR polyubiquitination; experiment: In vivo ubiquitination assay of 53BP1 FFR; format: cell-based; settings: CPT treatment, fig. S2H
# 53BP1 polyubiquitination = experiment: In vivo ubiquitination assay of 53BP1; format: cell-based; settings: CPT treatment, fig. S2E
# SPOP-53BP1 interaction [3] = experiment: Co-IP of SPOP-53BP1 interaction after DNA damage; format: cell-based; settings: DNA damage by CPT
# BPH1 cells = experiment: Karyotype analysis, chromosome breaks; format: cell-based; settings: SPOP F133V-expressing BPH1 cells, CPT 1 μM for 24 hours; largely reversed by 53BP1 co-KO
# L3MBTL1 = experiment: Immunodepletion of PC-3 lysate with L3MBTL1 antibody; format: binding; settings: IR 4 Gy, 1 hour, immunodepleted five times
# How it was run: (§1)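 PC-3 cells were grown in RPMI with 10% FBS, irradiated (4 Gy), and lysed 1 h later. Lysate was immunodepleted five times with antibody to L3MBTL1 or to 53BP1, with preimmune sera as control. Read-out was Western blot: SDS-PAGE, transfer to nitrocellulose, blocking in TBS (pH 7.4) with 5% nonfat milk and 0.1% Tween 20, primary antibody overnight at 4°C, secondary 1 h at room temperature.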
# 53BP1 = experiment: Immunodepletion of PC-3 lysate with 53BP1 antibody; format: binding; settings: IR 4 Gy, 1 hour, immunodepleted five times
# How it was run: as §1
# [4] = molecular target: SPOP MATH domain (residues 28 to 164) D140G (human, UniProt O43791 28-164, D140G); experiment: crystal structure
# SPOP MATH domain (residues 28 to 164) D140G, sequence (O43791 28-164 D140G): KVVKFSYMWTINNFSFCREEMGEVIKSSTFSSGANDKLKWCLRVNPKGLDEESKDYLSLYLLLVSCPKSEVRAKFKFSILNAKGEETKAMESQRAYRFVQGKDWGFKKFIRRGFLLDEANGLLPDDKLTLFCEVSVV
molecule,measurement,setting,value
O=c1cc(-c2cccc3c2Sc2ccccc2S3)oc(N2CCOCC2)c1 [ATM kinase inhibitor],effect on SPOP-53BP1 interaction,SPOP-53BP1 interaction [1],attenuated the SPOP-53BP1 interaction
"CC[C@@]1(O)C(=O)OCc2c1cc1n(c2=O)Cc2cc3ccccc3nc2-1 [CPT, camptothecin]",effect on SPOP-increased 53BP1 FFR polyubiquitination,[2],this effect was enhanced by CPT treatment
same,effect on SPOP-induced polyubiquitination of 53BP1,53BP1 polyubiquitination,enhanced SPOP-induced polyubiquitination of 53BP1
same,effect on SPOP-53BP1 interaction,SPOP-53BP1 interaction [3],markedly enhanced
same,number of intrachromosomal breaks per cell,BPH1 cells,marked increase in the number of intrachromosomal breaks per cell
NPL4: valosin-containing protein/p97 cofactor NPL4,fraction of NPL4 bound to L3MBTL1,L3MBTL1,approximately 33%
same,fraction of NPL4 bound to 53BP1,53BP1,approximately 10%
"PATPTASSSSSTTPT (peptide, UniProt Q12888 1636-1650, looked up) [53BP1 SBM synthetic peptide (residues 1636 to 1650)]",binding result,[4],binds
